RGS7-Gao reg: human RGS7-Galphao interaction regulation | P09471 | Multiplexed bead flow cytometry, RGS7-Galphao binding; actives lie on both sides | binding response (% of control), % at 10 µM | actives 0.35% (n = 220,000); in the data active = binding response below about 49% or above about 150%; inconclusive = no clear call, values can overlap the other calls; inactive = in between;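 also: fluorescent Galphao held in activated GDP-AlF4 state binding bead-coupled RGS7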
Target sequence (P09471 whole entry, looked up): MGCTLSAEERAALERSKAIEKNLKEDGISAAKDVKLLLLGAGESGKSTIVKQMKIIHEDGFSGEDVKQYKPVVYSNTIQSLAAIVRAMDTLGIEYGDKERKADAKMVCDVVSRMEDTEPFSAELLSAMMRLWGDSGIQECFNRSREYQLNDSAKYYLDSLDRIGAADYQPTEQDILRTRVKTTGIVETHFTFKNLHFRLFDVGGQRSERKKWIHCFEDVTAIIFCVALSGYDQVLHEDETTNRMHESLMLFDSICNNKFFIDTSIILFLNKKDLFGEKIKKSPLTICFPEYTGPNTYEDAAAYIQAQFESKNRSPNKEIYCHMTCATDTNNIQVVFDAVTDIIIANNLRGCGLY
Calb biofilm kill: mixture kills Candida albicans biofilm cells | C. albicans biofilm persisters + clotrimazole, fluorescence viability; primary screen in compound mixtures of four per well | inhibition, % at 7.6 µM | actives 0.02% (n = 120,000) | AID 1242;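 active = inhibition above 30.3% in the primary screen of four-compound pools, then above 30% when the compound was retested; inconclusive = passed the primary limit but could not be retested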;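 also: compounds exposed to preformed 24 h biofilms for 48 h; 0% = untreated biofilm control and 100% = clotrimazole plus chlorhexidine kill blank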
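Assay system: C. albicans biofilms / Medium: RPMI/MOPS medium, pH 7.0 / Schedule: biofilm formation 24 h, compound exposure 48 h, 37 °C / Measured by: Alamar Blue fluorescence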
RGS4-Gao reg: human RGS4-Galphao interaction regulation; P09471; Multiplexed bead flow cytometry, RGS4-Galphao binding; actives lie on both sides; binding response (% of control), % at 10 µM; actives 0.33% (n = 220,000); AID 1415; in the data active = binding response below about 49% or above about 150%; inactive = in between;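 also: fluorescent Galphao activated with aluminum fluoride binding bead-coupled RGS4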
RGS8-Gao: regulators of human RGS8-Galphao interaction. P09471. multiplexed bead flow cytometry, RGS8-Galphao binding; actives lie on both sides. response (percent of control binding), % at 10 µM. actives 0.34% (n = 220,000); in the data active = response below about 60% or above about 140%; inactive = in between;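 also: Galphao activated as the GDP aluminium fluoride complex binding bead-coupled RGS8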
RGS16-Gao HTS: modulates binding between human RGS16 and Galphao; AID 1441; binding response (% of control), % at 10 µM; bead-based flow cytometry RGS16-Galphao binding, fluorescence; actives lie on both sides; actives 0.38% (n = 220,000);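 also: Galphao activated by GDP with aluminum fluoride before binding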
RGS4-Gao HTS: regulators of human RGS4-Galphao interaction | multiplexed bead flow cytometry, RGS–Galpha-o binding | shares compounds with RGS16-Gao HTS | actives 99% (n = 1,600) | RGS4–Galpha-o binding response, % at 10 µM;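 also: fluorescently labeled Galpha-o bound to GDP with aluminium fluoride binding biotinylated RGS beads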
Avidin counter: interferes with biotinylated probe binding to avidin beads | shares compounds with RGS16-Gao HTS | streptavidin beads, fluorescein-biotin binding, flow cytometry | inhibition, % at 10 µM | 1,700 tested, under 10 active | AID 1783;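 active = inhibition above 50%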;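 also: median green fluorescence of gated singlet beads compared with DMSO control wells; 0% = DMSO wells and 100% = complete loss of bead fluorescence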
RGS8-Gao confirm: RGS8-Galphao interaction regulation, single point confirmation; actives 3% (n = 1,700); shares compounds with RGS16-Gao HTS; binding response (% of control), % at 10 µM; AID 1836; bead-based flow cytometry RGS8-Galphao binding, fluorescence; actives lie on both sides; in the data active = binding response below about 72% or above about 130%; inactive = in between;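 also: Galphao activated as GDP AlF4 complex before binding bead RGS8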
RGS7-Gao single: confirmation of regulators of human RGS7-Galphao interaction; bead-based flow cytometry RGS7-Galphao binding; actives lie on both sides; response (percent of control binding), % at 10 µM; shares compounds with RGS16-Gao HTS; actives 7.8% (n = 1,700); in the data active = response below about 75% or above about 130%; inactive = in between;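 also: fluorescent Galphao activated with GDP and aluminum fluoride binding bead-coupled RGS7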
RGS16-Gao conf: RGS16-Galphao interaction regulation, single point confirmation | shares compounds with RGS16-Gao HTS | bead-based flow cytometry, RGS16-Galphao binding; actives lie on both sides | response (% of control binding), % at 10 µM | actives 4% (n = 1,700) | AID 1838; in the data active = response below about 74% or above about 130%; inactive = in between;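 also: Galphao activated as the GDP aluminium fluoride complex binding bead-coupled RGS16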
RGS4-Gao confirm: confirmation of regulators of human RGS4-Galphao interaction. shares compounds with RGS16-Gao HTS. actives 4% (n = 1,700). binding response (% of control), % at 10 µM. AID 1840. RGS4-Galphao binding, multiplexed bead flow cytometry; actives lie on both sides; in the data active = binding response below about 74% or above about 130%; inactive = in between
RGS19-Gao conf: confirmation of regulators of human RGS19-Galphao interaction | bead-based flow cytometry RGS19-Galphao binding; actives lie on both sides | AID 1841 | response (percent of control binding), % at 10 µM | shares compounds with RGS16-Gao HTS | actives 5% (n = 1,700); in the data active = response below about 50% or above about 160%; inactive = in between;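 also: 100% = no compound control and 0% = blank background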
Target sequence (P09471 whole entry, looked up): as above
Target sequence (P49795 whole entry, looked up): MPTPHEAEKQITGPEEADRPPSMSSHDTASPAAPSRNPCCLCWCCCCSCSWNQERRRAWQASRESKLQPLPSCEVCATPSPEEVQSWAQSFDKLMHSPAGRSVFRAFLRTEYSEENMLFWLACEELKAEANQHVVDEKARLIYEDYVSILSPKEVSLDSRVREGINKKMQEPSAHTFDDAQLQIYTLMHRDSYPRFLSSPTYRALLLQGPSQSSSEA
Starred values were filed as active, the others as inactive; ? = inconclusive; nt = no result shown; [ ] = another dose, or the depositor's remark. A selection: hits, their analogues and other compounds. The true share with any hit is near 0.74%. Unless noted, no rule for the calls is given here.

SMILES	RGS7-Gao reg	Calb biofilm kill	RGS4-Gao reg	RGS8-Gao	RGS16-Gao HTS	RGS4-Gao HTS	Avidin counter	RGS8-Gao confirm	RGS7-Gao single	RGS16-Gao conf	RGS4-Gao confirm	RGS19-Gao conf
CC(=O)Nc1ccc(S(=O)(=O)NNC(=O)c2ccc(S(=O)(=O)N3CCCCC3)cc2)cc1	99.3	-2.8	97.9	87.8	20.0*	97.9*	0.2	93.0	91.9	90.0	91.5	82.1
O=C(CSc1nc(Cc2ccccc2)nc2ccccc12)c1ccc2c(c1)OCCO2	102.2	nt	97.6	99.4	96.3	nt	nt	nt	nt	nt	nt	nt
COc1cccc(NC(=O)c2ccccc2-c2nc(-c3ccc(F)cc3)no2)c1	nt	nt	nt	nt	nt	nt	-0.3	100.4	97.3	102.6	102.5	98.4
CCCCc1nc2sc3c(=O)n(N)cnc3c2c2c1CCC2	?	-8.9	100.4	100.1	101.9	nt	nt	nt	nt	nt	nt	nt
Cc1ccc(C2=NN3C(=O)c4ccccc4C3C2)cc1 (stereo not drawn)	?	15.7	26.2*	63.6	39.5	nt	-1.8	101.9	98.2	102.0	101.1	112.6
O=C(c1cc([N+](=O)[O-])ccc1N1CCOCC1)N1CCOCC1	97.9	17.3	95.8	89.0	70.0	nt	nt	nt	nt	nt	nt	nt
CCOC(=O)c1c(NC(=O)CSc2nc3ccccc3o2)sc(C(C)=O)c1C	2.6*	4.9	1.8*	7.6*	-3.6*	nt	-1.1	104.0	105.4	106.9	103.6	124.5
Cc1ccc(C(=O)Nc2ccc(S(=O)(=O)N3CCOCC3)cc2)cc1	365.2*[activator]	7.0	150.8*[activator]	93.9	104.4	nt	-0.3	100.2	100.8	105.8	104.6	109.8
O=C(Nc1ccc2c(c1)OCO2)C1CCN(C(=O)c2ccc(Cl)cc2)CC1	101.4	0.4	102.3	100.1	104.7	nt	nt	nt	nt	nt	nt	nt
CCCCOC(=O)C(NC(=O)c1ccccc1)=C(C)C	-15.8*	nt	-35.7*	5.2*	-33.0*	nt	-1.7	101.6	101.3	104.6	98.3	95.2
COc1cccc2c1NC(C(=O)O)C1CC=CC21 (stereo not drawn)	36.2*	13.5	69.9	54.1*	63.3	69.9*	0.1	100.4	76.0	96.4	89.3	94.4
COc1cc(NC(=O)CS(=O)(=O)c2ccc(C)cc2)cc(OC)c1OC	101.1	nt	101.7	99.7	100.7	nt	nt	nt	nt	nt	nt	nt
O=C(NCc1ccccc1)c1ccc(S(=O)(=O)N2CCCc3ccccc32)cc1	97.6	nt	99.2	100.4	99.2	nt	nt	nt	nt	nt	nt	nt
CCN(CC)CCN1C(=O)C(=O)/C(=C(/O)c2c(C)[nH]c(C(=O)OC)c2C)C1c1ccccc1OC (stereo not drawn)	158.8*[activator]	nt	176.1*[activator]	145.2*[activator]	265.8	nt	-0.1	99.7	108.0	103.1	105.1	100.6
NS(=O)(=O)c1ccc(CCNC(=O)C2CCC(Cn3c(=S)[nH]c4ccccc4c3=O)CC2)cc1 (stereo not drawn)	16.7*	6.3	22.1*	13.3*	11.4*	nt	1.2	103.2	104.5	105.2	103.1	100.9
S=C(Nc1ccc2nsnc2c1)N1CCCCC1	85.9	8.3	85.7	78.3	2.5*	85.7*	nt	nt	nt	nt	nt	nt
COc1ccc(/C=C/CN2CCCC(C(=O)c3ccc(OC)c(F)c3)C2)cc1 (stereo not drawn)	110.8	2.5	95.4	94.5	94.7	nt	nt	nt	nt	nt	nt	nt
CC(C)S(=O)(=O)c1cnc(N2CCOCC2)nc1N	?	14.6	104.9	99.5	104.1	nt	nt	nt	nt	nt	nt	nt
CCOc1ccc(-c2nnc(-c3ccc(OC)cc3)o2)cc1	17.5*	8.2	23.9*	14.5*	11.5*	nt	0.3	99.5	91.9	95.0	94.0	94.4
Cc1cc(C(=O)N2CCN(c3ncccn3)CC2)nn1C	?	16.7	100.0	101.0	96.9	nt	nt	nt	nt	nt	nt	nt
COc1ccc(-c2c(C#N)c(C)nc3c2C(=O)c2ccccc2-3)cc1	98.2	nt	100.7	103.2	100.1	nt	nt	nt	nt	nt	nt	nt
Cc1ccc(-c2nc3cccnc3s2)cc1NS(=O)(=O)c1ccc2c(c1)CCCC2	32.5*	13.7	27.8*	46.4*	28.9	nt	0.1	104.4	102.4	103.0	104.3	107.5
Cc1ccc(NC(=O)Nc2ccccc2CC[N+](=O)[O-])cc1	118.3	16.3	116.5	149.2*[activator]	270.3	116.5*	-0.3	102.6	100.8	101.8	102.4	93.9
COc1ccc(NC(=O)CC2SC(=Nc3ccccc3)NC2=O)c(OC)c1 (stereo not drawn)	98.8	nt	100.4	100.1	92.9	nt	nt	nt	nt	nt	nt	nt
Cc1ccc(C(=O)c2cc([N+](=O)[O-])ccc2N2CCOCC2)cc1	88.9	16.2	91.5	84.7	21.2*	91.5*	4.9	101.0	99.4	99.0	98.5	103.6
SMILES	RGS7-Gao reg	Calb biofilm kill	RGS4-Gao reg	RGS8-Gao	RGS16-Gao HTS	RGS4-Gao HTS	Avidin counter	RGS8-Gao confirm	RGS7-Gao single	RGS16-Gao conf	RGS4-Gao confirm	RGS19-Gao conf
COc1ccccc1Nc1nc(N)nc(CN2CCC(Cc3ccccc3)CC2)n1	161.8*[activator]	nt	178.2*[activator]	164.8*[activator]	-460.7	nt	1.0	95.3	94.8	96.5	97.0	88.6
COc1ccc(C)cc1S(=O)(=O)Nc1ccc2c(c1)OCO2	95.7	20.2	100.2	99.7	100.9	nt	nt	nt	nt	nt	nt	nt
CCCC(=O)Nc1cccc(NC(=O)c2cccc([N+](=O)[O-])c2C)c1	108.6	3.0	110.4	121.0	205.3*[activator]	110.4*	-0.7	96.3	94.9	92.7	94.0	84.7
Cc1ccccc1-n1c(SCC(=O)NC(N)=O)nc2sc(-c3ccccc3)cc2c1=O	78.9	13.9	80.8	65.3	-3.3*	80.8*	0.9	102.5	102.9	106.3	104.0	104.2
c1ccc(Nc2c(-c3ccco3)nc3ccccn23)cc1	93.9	15.0	94.9	99.3	95.4	nt	nt	nt	nt	nt	nt	nt
CCc1cc2ccccc2nc1SCC(=O)Nc1cc(C)on1	104.9	nt	105.7	107.7	115.9	nt	nt	nt	nt	nt	nt	nt
CC(C)C1Oc2cc3oc(=O)ccc3cc2C1=O (stereo not drawn)	50.4	-1.9	56.1	57.3*	5.7*	56.1*	-1.3	106.5	104.6	106.1	103.5	97.5
CC[n+]1c(/C=C/Nc2ccccc2)sc2ccccc21	99.3	nt	99.2	100.5	101.4	nt	nt	nt	nt	nt	nt	nt
O=C(Nc1ccc2c(c1)OCCO2)c1coc2ccccc2c1=O	97.2	6.7	101.5	99.2	98.6	nt	nt	nt	nt	nt	nt	nt
COc1cc(/C=C2\SC(=O)N(CCN)C2=O)ccc1OS(=O)(=O)c1cc(C)ccc1C	?	-5.6	103.3	102.7	98.0	nt	nt	nt	nt	nt	nt	nt
COc1ccc(-c2nnc(SCC(=O)Nc3cc(F)ccc3C)o2)cc1	184.6*[activator]	nt	120.1	99.8	110.3	120.1*	nt	nt	nt	nt	nt	nt

High-throughput results deposited in PubChem BioAssay by several laboratories.
